Tests used:
Blood [1] = assay: Inhibition of LPS-induced IL6 release in human whole blood; type: functional, tissue-based
Summary of the method: (§1)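 Healthy human whole blood, ex vivo, was stimulated with LPS. TNF-α, IL-1β, IL-6, IL-8, IL-10 and IL-12p70 were quantified concurrently by a multiplexed flow-cytometric bead array. IC50 is the concentration inhibiting 50% of the response. Run in triplicate with polymyxin B reference and negative and positive controls.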

HEK293 = assay: Inhibition of LPS-induced NF-kappaB production in HEK293 cells; type: functional, cell-based; conditions: Homo sapiens
Summary of the method: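 HEK293 cells cotransfected with TLR4, CD14 and MD2 were stimulated with LPS, and induction of NF-κB was quantified. IC50 is the concentration inhibiting 50% of the response. Run in triplicate with polymyxin B reference and negative and positive controls.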

[2] = Binding affinity to lipid A moiety of LPS in gram negative bacteria by fluorescent-based displacement assay
Summary of the method: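 LPS binding measured by automated rapid-throughput fluorescence displacement of the probe BODIPY-TR cadaverine from LPS. ED50 is the concentration displacing 50% of LPS-bound probe. Run in triplicate, with polymyxin B as reference and negative and positive controls.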

Mus musculus [3] = assay: Protection against LPS-induced lethality in galactosamine-sensitized CF1 mouse model of septic shock at >2 mg/kg after 24 hrs; type: functional, organism-based
Summary of the method: (§2)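 Female outbred CF-1 mice, 9–11 weeks old and 22–28 g, were sensitized with D-galactosamine. Cohorts of five received graded compound doses in saline i.p. in one flank, immediately before an i.p. challenge of 200 ng E. coli 0111:B4 LPS (2× LD100) in the other flank. Lethality was scored at 24 h.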

J774.1 = assay: Inhibition of LPS-induced nitric oxide production in murine J774.1 cells by automated Griess assay; type: functional, cell-based; conditions: Mus musculus
Summary of the method: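 Murine macrophage J774A.1 cells were stimulated with 100 ng/mL LPS, and NO was read by automated Griess assay. IC50 is the concentration inhibiting 50% of the response. Run in triplicate with polymyxin B reference and negative and positive controls.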

Blood [4] = assay: Inhibition of LPS-induced IL8 release in human whole blood; type: functional, tissue-based; summary of the method: as §1
Blood [5] = assay: Inhibition of LPS-induced TNFalpha release in human whole blood; type: functional, tissue-based; summary of the method: as §1
Mus musculus [6] = assay: Protection against LPS-induced lethality in galactosamine-sensitized CF1 mouse model of septic shock at 8 mg/kg after 24 hrs; type: functional, organism-based; parameters: dose 8 mg/kg; summary of the method: as §2

IC50 (Blood [1]) [µM]	ED50 [2] [µM]	IC50 (J774.1) [µM]	IC50 (Blood [4]) [µM]	IC50 (Blood [5]) [µM]	IC50 [2] [µM]	SMILES	IC50 (HEK293) [µM]	Activity (Mus musculus [3])	Activity (Mus musculus [6])
7.77	2.62	0.32	12.5	11		CCCCCCCCS(=O)(=O)NCCCN(CCCNCCCNCCCCNCCCN)CCCNS(=O)(=O)CCCCCCCC	0.3	Toxic	
8.8	6.01	0.48	15.4	18		CCCCCCCCCCCCCCCCCCS(=O)(=O)NCCCNCCCCNCCCN	0.36		
	55.2	5				CCCCCCCCCCCCS(=O)(=O)NCCCNCCCNCCCCNCCCNCCCNS(=O)(=O)CCCCCCCCCCCC	10.3		
5.92	4.71	0.12	15.1	14.2	4.2	CCCCCCCCCCCCCCCCS(=O)(=O)NCCCNCCCNCCCCNCCCN	0.2		Dose-dependent effect
	9.31	5.2				CCCCCCCCCCCCCCCCS(=O)(=O)NCCCN(CCCNCCCNCCCCNCCCN)CCCNS(=O)(=O)CCCCCCCCCCCCCCCC	2.68		
	13.5	0.692				CCCCCCCCCCS(=O)(=O)NCCCNCCCNCCCCNCCCNCCCNS(=O)(=O)CCCCCCCCCC	4.2		
	2.6	0.577				CCCCCCCCS(=O)(=O)NCCCNCCCNCCCCNCCCNCCCNS(=O)(=O)CCCCCCCC	0.607		
29.4	2.89	1.09	22.4	32.9		CCCCCCCCCCS(=O)(=O)NCCCNCCCNCCCCNCCCN	0.278		
	2.4	1.1				CCCCCCCCCCS(=O)(=O)NCCCN(CCCNCCCCNCCCN)CCCNS(=O)(=O)CCCCCCCCCC	5.17		
	1.16	0.43				CCCCCCCCCCS(=O)(=O)NCCCN(CCCNCCCNCCCCNCCCN)CCCNS(=O)(=O)CCCCCCCCCC	2.2		
	3.98	2.27				CCCCCCCCCCCCS(=O)(=O)NCCCN(CCCNCCCCNCCCN)CCCNS(=O)(=O)CCCCCCCCCCCC	13.2		
	2.17	1.82				CCCCCCCCS(=O)(=O)NCCCN(CCCNCCCCNCCCN)CCCNS(=O)(=O)CCCCCCCC	0.669		
8.17	3.87	0.45	15.2	22.1		CCCCCCCCCCCCCCCCS(=O)(=O)NCCCNCCCCNCCCN	0.28		Dose-dependent effect
	28.3					CCCCCCCCCCCCCCCCCCS(=O)(=O)NCCCN(CCCNCCCCNCCCN)CCCNS(=O)(=O)CCCCCCCCCCCCCCCCCC	64		
	4.45	0.23				CCCCCCCCCCCCCCCCCCS(=O)(=O)NCCCNCCCNCCCCNCCCN	1.06		
	133	6.3				CCCCCCCCCCCCCCCCS(=O)(=O)NCCCNCCCNCCCCNCCCNCCCNS(=O)(=O)CCCCCCCCCCCCCCCC	11.7		
	6.82	0.51				CCCCCCCCCCCCS(=O)(=O)NCCCN(CCCNCCCNCCCCNCCCN)CCCNS(=O)(=O)CCCCCCCCCCCC	16.4		
12.1	2.92	0.39	15.3	30.1		CCCCCCCCCCCCS(=O)(=O)NCCCNCCCNCCCCNCCCN	0.19		
	5000	4.22				CCCCCCCCCCCCCCCCCCS(=O)(=O)NCCCNCCCNCCCCNCCCNCCCNS(=O)(=O)CCCCCCCCCCCCCCCCCC	6.49		
	26.4	15.1				CCCCCCCCCCCCCCCCS(=O)(=O)NCCCN(CCCNCCCCNCCCN)CCCNS(=O)(=O)CCCCCCCCCCCCCCCC	4.85		

Further lines, the compound ahead of its results:

SMILES	IC50 (Blood [1]) [µM]	ED50 [2] [µM]	IC50 (J774.1) [µM]	IC50 (Blood [4]) [µM]	IC50 (Blood [5]) [µM]	IC50 [2] [µM]	IC50 (HEK293) [µM]	Activity (Mus musculus [3])	Activity (Mus musculus [6])
CCCCCCCCS(=O)(=O)NCCCNC/C=C/CNCCCN		12.4					12.7		
CCCCCCCCS(=O)(=O)NCCCNCCCNCCCN		6.7					5.56		
CCCCCCCCCCCCS(=O)(=O)NCCCNC/C=C/CNCCCN		3.83					0.522		
CCCCCCCCCCCCCCCCS(=O)(=O)NCCCOCCCCOCCCN		> 5000	30.9				22.4		
CCCCCCCCCCCCCCCCS(=O)(=O)N(CCCN)CCCCNCCCN		45.6	13.7				2.68		
CCCCCCCCCCCCS(=O)(=O)NCCCNCCCCNCCCN		2.69	1.34				0.41		
CCCCCCCCS(=O)(=O)NCCNCCCNCCN		10.6					13.8		
CCCCCCCCS(=O)(=O)NCCCNCCCNCCCCNCCCN		2.84	6.47				0.816		
CCCCCCCCCCCCCCCCS(=O)(=O)NCCCN(CCCN)CCCN		12.3					9.19		
CCCCCCCCS(=O)(=O)NCCCNCCCCNCCCN		6.64	1.44				33.3		
CCCCCCCC(=O)NCCCN(CCCNCCCCNCCCN)CCCNC(=O)CCCCCCC		1	9.02				9.76		
CCCCCCCCCCCCS(=O)(=O)NCCCNCCCNCCCN		4.27					0.363		
CCCCCCCCCCS(=O)(=O)NCCCNCCCCNCCCN		3.7	4.42				0.5		
CCCCCCCCCCCCCCCCS(=O)(=O)NCCN(CCN)CCN		3.54					0.379		
CCCCCCCC(=O)NCCCN(CCCNCCCNCCCCNCCCN)CCCNC(=O)CCCCCCC		1.32	2.48				3.17		
CCCCCCCCCCCCS(=O)(=O)NCCNCCCNCCN		4.77					0.686		
